# Test results as given in publication PMC10760106 (bioRxiv, 2023).
# Experiments:
# [1] = test system: HiBiT F3 ARPE-19 cells (fibulin-3 production); assay: HTS whole-well HiBiT F3 assay; type: cell-based, human; conditions: 0.2 nM – 50 μM, 24 h
# Method in brief: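 Genome-edited heterogeneous ARPE-19 cells (2xFLAG-VS-HiBiT inserted after Ser16 of F3) were seeded at ~5,000 cells/well in 384-well plates and grown 24 h at 37°C. Medium was exchanged, and test compound in 0.1% DMSO was applied for 24 h. Plates were cooled 20 min at RT, then received a lytic buffer master mix with LgBiT (1:100) and lytic substrate (1:50). After 5 min shaking, whole-well luminescence was read.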
# [2] = test system: HiBiT F3 ARPE-19 cells; assay: Cell Titer Glo 2.0 viability counter screen; type: cell-based, human; conditions: 1.66 and 5 μM, 48 h
# [3] = test system: HiBiT F3 in ARPE-19 cells; assay: non-HTS extracellular/intracellular HiBiT F3 assay; type: cell-based, human; conditions: for HiBiT F3 secretion (extracellular) / intracellular HiBiT F3 levels: dose-responsive, ARPE-19
# Method in brief: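 HiBiT F3 ARPE-19 cells were plated at 200,000 cells/mL, and test compound in medium was added the next day. Treatment lasted 72 h or 1 week, with medium and compound renewed after 96 h for 1-week wells. For intracellular signal, cells were washed in HBSS and lysed 5 min with shaking in lytic buffer containing LgBiT (1:100) and substrate (1:50). Luminescence was read on 40 μL of lysate.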
# [4] = CHIR PK experiment with LC-MS/MS; type: in vivo, mouse
# Method in brief: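 C57BL/6J mice (three per time point, at least one male and one female) received 25 mg/kg i.p. of test compound. It was given as 5 mg/mL in 2% DMSO/5.7% Captisol in PBS. Tissues were collected at 0, 30, 180, 360, 960 and 1440 min under isoflurane, and retina and liver were homogenized in PBS. […] Eye level was estimated from a vitreous volume of ~4.4 μL.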
# [5] = test system: MMP2; assay: MMP2 zymography; type: cell-based, human; conditions: 1 μM, 1 week, HiBiT WT F3 and R345W F3 cells
# Method in brief: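 HiBiT WT or R345W F3 ARPE-19 cells were grown on polyester transwells in serum-free medium for 1 week, then treated 1 week with 1 μM test compound or 0.1% DMSO. Apical and basal media went in non-reducing SDS buffer onto 10% gelatin gels (140 V, 90 min). Gels were renatured 30 min at RT, developed 30 min at RT, then overnight at 37°C in fresh developing buffer. Coomassie R-250 staining and densitometry followed.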
# [6] = test system: TCF-dependent Wnt signaling in HiBiT F3 ARPE-19 cells; assay: 7xTCF reporter; type: cell-based, human; conditions: 1 μM, one week, 7TFP cells
# [7] = test system: HiBiT F3 in primary human dermal fibroblasts; assay: HiBiT F3 assay in primary dermal fibroblasts; type: cell-based; conditions: 72 h, dose-responsive
# [8] = test system: HiBiT F5 in ARPE-19 cells; assay: HiBiT fibulin-5; type: cell-based, human
# [9] = preclinical neurological disorder studies; ref [61]; cited from earlier work
# [10] = test system: ARPE-19 cells; assay: lactate dehydrogenase; type: cell-based, human
# Method in brief: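 Test compound was applied to ARPE-19 cells for 72 h or 1 week. Media were spun at 1,000 RPM for 5 min. In technical triplicate, 50 μL of cleared medium was mixed with an equal volume of LDH reaction buffer for 30 min at 37°C. DMSO-treated medium served as control, and lysis buffer-treated cells served as positive control.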
# [11] = test system: transcriptome of HiBiT F3 ARPE-19 cells; assay: bulk RNAseq; type: cell-based, human; conditions: 1 μM, 1 week
# Method in brief: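 The next day, 1 μM test compound or DMSO (1:1000) was added, with a media change at 96 h. Total RNA was extracted 7 days after treatment start and stored at −80°C. PCR-amplified libraries were bead-purified and quality-checked on a Bioanalyzer before sequencing.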
# [12] = test system: secreted proteome of HiBiT ARPE-19 cells; assay: secreted proteome visualization and mass spectrometry; type: cell-based, human
# [13] = test system: HiBiT WT F3 and HiBiT R345W F3 ARPE-19 cells; assay: extracellular HiBiT assay on transwells, WT and R345W F3; type: cell-based, human; conditions: 1 μM, 1 week, serum-free
# Method in brief: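 Cells carried HiBiT-tagged WT or R345W F3 in ARPE-19, with R345W made by knock-in in clonal cells. They were seeded on polyester transwells (~100,000/well for 12-well, ~30,000/well for 24-well) and switched to serum-free medium the next day, with changes every 3–4 days. After 1 week, cells were treated 1 week with 1 μM test compound or 0.1% DMSO in serum-free medium. Apical and basal media were then assayed for extracellular HiBiT luminescence.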
# [14] = test system: BLamD in R345W+/+ knockin mice; assay: basal laminar deposit; type: in vivo, mouse; conditions: treated mice (30/720 FOV), 25 mg/kg i.p., 1 mo; untreated 14.205%
# [15] = test system: HiBiT mouse F3 in NIH-3T3 cells; assay: HiBiT F3 assay in NIH-3T3 fibroblasts; type: cell-based; conditions: NIH-3T3 mouse cells, 72 h
# [16] = both, C57BL/6J, mouse, eye, ip, 25 mg/kg
# [17] = both, C57BL/6J, mouse, liver, ip, 25 mg/kg
# [18] = both, C57BL/6J, mouse, plasma, ip, 25 mg/kg
# [19] = both, C57BL/6J, mouse, retina, ip, 25 mg/kg
molecule,measurement,setting,value
CN1CCN(S(=O)(=O)c2ccc(-c3cnc(N)c(C(=O)Nc4cccnc4)n3)cc2)CC1 [AZD2858],dose-response confirmation of HiBiT F3 reduction,[1],demonstrated dose-responsiveness
same,cytotoxicity profile,[2],favorable cytotoxicity profiles
6-bromoindirubin-3-oxime [BIO],HiBiT F3 secretion (extracellular),[3]; 72 h,significantly reduced
same,intracellular HiBiT F3 levels,[3]; 72 h,significantly reduced
Cc1cnc(-c2cnc(NCCNc3ccc(C#N)cn3)nc2-c2ccc(Cl)cc2Cl)[nH]1.Cl.Cl.Cl [CHIR trihydrochloride],Tmax,"[4]; liver, 25 mpk IP, mouse",30 min
same,Tmax,"[4]; plasma, 25 mpk IP, mouse",30 min
same,Tmax,"[4]; retina, 25 mpk IP, mouse",30 min
"[Cl-].[Li+] [LiCl, lithium chloride]",HiBiT F3 secretion (extracellular),[3]; 72 h,significantly reduced
same,intracellular HiBiT F3 levels,[3]; 72 h,significantly reduced
Cc1c[nH]c(-c2cnc(NCCNc3ccc(C#N)cn3)nc2-c2ccc(Cl)cc2Cl)n1 [CHIR99021],reduction of F3 secretion,"[3]; 1 μM, one week",49.9 ± 7.0%
same,reduction of HiBiT F3 secretion,"[3]; 10 μM, 72 h",up to 76%
same,HiBiT F3 secretion (extracellular),[3]; 72 h,significantly reduced
same,intracellular HiBiT F3 levels,[3]; 72 h,significantly reduced
same,reduction of MMP2 levels in apical media,[5],16-17%
same,reduction of MMP2 levels in basal media,[5],29-31%
same,TCF activation (FLuc),[6],without triggering TCF activation
same,intracellular HiBiT F3,[7],significantly reduced
same,secreted HiBiT F3,[7],significantly reduced
same,secreted F5,"[8]; 72 h, all concentrations used",dose-responsive reduction
same,F5 secretion,"[8]; week-long treatment, only at 1 and 10 μM",significantly reduced
same,blood-brain barrier crossing,[9],can cross the blood-brain barrier
same,toxicity by LDH release,[10]; 72 h,non-toxic
same,cell death by LDH release,"[10]; prolonged low level, one week",does not increase cell death
same,PEDF (SERPINF1) in proteomics and RNAseq datasets,[11],significantly upregulated
same,transcripts of TYR and TYRP1,[11],significantly upregulated
same,total protein secretion (SDS-PAGE of concentrated media),[12]; 10 μM,clear increase
same,banding pattern or intensity of secreted protein,[12]; 0.1 or 1 μM,relatively little detectable change
same,apically and basally secreted HiBiT WT F3 and HiBiT R345W F3,[13],significantly reduced
same,FOVs containing deposits (BLamDs),[14],4.167%
same,F3 production,[15],reduced F3 production
same,estimated peak concentration of CHIR in the eye,"[4]; after 30 min, 25 mg/kg i.p., based on vitreous volume ~4.4 μL",~ 1.3 μM
same,concentration at 3 h,[4]; [16],~1100 nM
same,concentration at 6 h,[4]; [16],364 nM
same,concentration at 24 h,[4]; [16],151 nM
same,Cmax,[4]; [17],33300 ng/g
same,Tmax,[4]; [17],30 min
same,concentration at 30 min,[4]; [17],33300 ng/g
same,concentration at 180 min,[4]; [17],4680 ng/g
same,concentration at 360 min,[4]; [17],1160 ng/g
same,concentration at 960 min,[4]; [17],6.1 ng/g
same,concentration at 1440 min,[4]; [17],5.2 ng/g
same,half-life,[4]; [17],120 min
same,MRT,"[4]; both, C57BL/6J, mouse, liver, ip, 25 mg/kg, MRT, 25 mpk IP",1.57 h
same,AUC(0-t),[4]; [18],15500 ng·h/mL
same,CL/F,[4]; [18],27 mL/min/kg
same,Cmax,[4]; [18],9250 ng/mL
same,Tmax,[4]; [18],30 min
same,concentration at 30 min,[4]; [18],9250 ng/mL
same,concentration at 180 min,[4]; [18],490 ng/mL
same,concentration at 360 min,[4]; [18],41 ng/mL
same,concentration at 960 min,[4]; [18],0.3 ng/mL
same,concentration at 1440 min,[4]; [18],0.4 ng/mL
same,half-life,[4]; [18],118 min
same,MRT,"[4]; both, C57BL/6J, mouse, plasma, ip, 25 mg/kg, MRT, 25 mpk IP",0.817 h
same,Cmax,[4]; [19],527 ng/g
same,Tmax,[4]; [19],30 min
same,concentration at 30 min,[4]; [19],527 ng/g
same,concentration at 180 min,[4]; [19],434 ng/g
same,concentration at 360 min,[4]; [19],148 ng/g
same,concentration at 960 min,[4]; [19],41 ng/g
same,concentration at 1440 min,[4]; [19],61 ng/g
same,half-life,[4]; [19],405 min
same,MRT,"[4]; both, C57BL/6J, mouse, retina, ip, 25 mg/kg, MRT, 25 mpk IP",6.05 h
same,AUClast,"[4]; liver, 25 mpk IP, mouse","4,231,688 ± 272,680 min*ng/g"
same,Vz_F,"[4]; plasma, 25 mpk IP, mouse",4586 mL/kg
same,AUClast,"[4]; retina, 25 mpk IP, mouse","213,348 ± 17,725 min*ng/g"
same,MRT,"[4]; retina, 25 mpk IP, mouse, 25 mg/kg",6.03 h
